For series [1], the system named is Digitaria sanguinalis. The experiment in a line: Herbicidal activity against Digitaria sanguinalis (hairy crabgrass) assessed as inhibition of fresh weed plant weights at 600 g ai/ha using pre-emergence treatment protocol under greenhouse conditions relative to untreated control. The series is classed as functional. In outline:
(§1)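 Pre-emergence test in plastic pots kept in a greenhouse at 22-25 °C. Fresh weight of aerial plant parts was measured 20 days later, and percent inhibition calculated relative to water-sprayed controls. Metolachlor served as the positive control. Three replicates were run per concentration.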

The subject of series [2] is Portulaca oleracea. The series is described as follows: Herbicidal activity against Portulaca oleracea assessed as inhibition of root growth at […] measured 7 days post treatment. The series is classed as functional. The conditions noted are these: 168 h, read-out: GI. Details: dose or concentration left out as unconfirmed.
Series [3] relates to Echinochloa crus-galli. The series is described as follows: Herbicidal activity against Echinochloa crus-galli (barnyard grass) assessed as inhibition of fresh weed plant weights at 600 g ai/ha using pre-emergence treatment protocol under greenhouse conditions relative to untreated control. Type of series: functional. In outline:
as §1

Series [4] relates to Echinochloa crus-galli. The experiment in a line: Herbicidal activity against Echinochloa crus-galli (barnyard grass) assessed as inhibition of root growth at […] measured 7 days post treatment. Type of series: functional. Details: dose or concentration left out as unconfirmed. The conditions noted are these: 168 h, read-out: GI.
Series [5] relates to Echinochloa crus-galli. The experiment in a line: Herbicidal activity against Echinochloa crus-galli (barnyard grass) assessed as inhibition of shoot growth at […] measured 7 days post treatment. The series is classed as functional. The arrangement: dose or concentration left out as unconfirmed. The conditions noted are these: 168 h, read-out: GI.
Series [6] has as its system Portulaca oleracea. The experiment in a line: Herbicidal activity against Portulaca oleracea assessed as inhibition of shoot growth at […] measured 7 days post treatment. Type of series: functional. The conditions noted are these: 168 h, read-out: GI. In outline:
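Petri-dish agar assay. A 10 g/L stock of compound in acetone was mixed into molten agar; the untreated control was agar without compound. Seeds were placed on the agar surface and the cups were covered with glass lids. Incubation was 25 ± 1 °C, 50-55% RH, 12 h light/12 h dark, for 7 days. Root and shoot lengths were measured and growth inhibition calculated against the control, in three replicates.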

Series [7] deals with Zea mays. The experiment in a line: Toxicity against Zea mays var. SHEN DAN 17 (maize) assessed induction of crop injury at 1404 g ai/ha using pre-emergence treatment protocol under field trials conditions measured 30 days post soil treatment. The series is classed as organism-based. The conditions noted are these: in vivo, other, 720 h.
Another series has as its system Convolvulus arvensis. The experiment in a line: Herbicidal activity against Convolvulus arvensis assessed as inhibition of fresh weed plant weights at 1404 g ai/ha using pre-emergence treatment protocol under field trials conditions measured 30 days post soil treatment relative to untreated control. The series is classed as functional. Particulars: 720 h.
Series [8] has as its system Portulaca oleracea. The series is described as follows: Herbicidal activity against Portulaca oleracea assessed as inhibition of fresh weed plant weights at 1404 g ai/ha using pre-emergence treatment protocol under field trials conditions measured 30 days post soil treatment relative to untreated control. The series is classed as functional. Particulars: 720 h.
Series [9] deals with Eleusine indica. The experiment in a line: Herbicidal activity against Eleusine indica assessed as inhibition of fresh weed plant weights at 1404 g ai/ha using pre-emergence treatment protocol under field trials conditions measured 30 days post soil treatment relative to untreated control. Type of series: functional. Particulars: 720 h.
In series [10] the test system is Echinochloa crus-galli. The experiment in a line: Herbicidal activity against Echinochloa crus-galli (barnyard grass) assessed as inhibition of fresh weed plant weights at 1404 g ai/ha using pre-emergence treatment protocol under field trials conditions measured 30 days post soil treatment relative to untreated control. Type of series: functional. Particulars: 720 h.

Series [11] deals with Digitaria sanguinalis. The experiment in a line: Herbicidal activity against Digitaria sanguinalis (hairy crabgrass) assessed as inhibition of fresh weed plant weights at 1404 g ai/ha using pre-emergence treatment protocol under field trials conditions measured 30 days post soil treatment relative to untreated control. Particulars: 720 h. Type of series: functional.
Series [12] relates to Zea mays. The experiment in a line: Toxicity against Zea mays var. SHEN DAN 17 (maize) assessed as inhibition of fresh weed plant weights at 600 g ai/ha using pre-emergence treatment protocol under greenhouse conditions relative to untreated control. The conditions noted are these: in vivo, other. Type of series: organism-based. In outline: as §1
Series [13] concerns Zea mays. The series is described as follows: Toxicity against Zea mays var. SHEN DAN 17 (maize) assessed as inhibition of fresh weed plant weights at 300 g ai/ha using pre-emergence treatment protocol under greenhouse conditions relative to untreated control. The series is classed as organism-based. Particulars: in vivo, other. In outline:
as §1

Series [14] relates to Portulaca oleracea. The experiment in a line: Herbicidal activity against Portulaca oleracea assessed as inhibition of fresh weed plant weights at 600 g ai/ha using pre-emergence treatment protocol under greenhouse conditions relative to untreated control. The series is classed as functional. In outline:
as §1

For series [15], the system named is Portulaca oleracea. The experiment in a line: Herbicidal activity against Portulaca oleracea assessed as inhibition of fresh weed plant weights at 300 g ai/ha using pre-emergence treatment protocol under greenhouse conditions relative to untreated control. The series is classed as functional. In outline:
as §1

In series [16] the test system is Portulaca oleracea. The experiment in a line: Herbicidal activity against Portulaca oleracea assessed as inhibition of fresh weed plant weights at 150 g ai/ha using pre-emergence treatment protocol under greenhouse conditions relative to untreated control. The series is classed as functional. In outline:
as §1

Series [17] has as its system Echinochloa crus-galli. The series is described as follows: Herbicidal activity against Echinochloa crus-galli (barnyard grass) assessed as inhibition of fresh weed plant weights at 300 g ai/ha using pre-emergence treatment protocol under greenhouse conditions relative to untreated control. Type of series: functional. In outline: as §1
Series [18] relates to Echinochloa crus-galli. The experiment in a line: Herbicidal activity against Echinochloa crus-galli (barnyard grass) assessed as inhibition of fresh weed plant weights at 150 g ai/ha using pre-emergence treatment protocol under greenhouse conditions relative to untreated control. Type of series: functional. In outline: as §1
The test system of series [19] is Digitaria sanguinalis. The series is described as follows: Herbicidal activity against Digitaria sanguinalis (hairy crabgrass) assessed as inhibition of fresh weed plant weights at 300 g ai/ha using pre-emergence treatment protocol under greenhouse conditions relative to untreated control. The series is classed as functional. In outline: as §1
Series [20] concerns Digitaria sanguinalis. The experiment in a line: Herbicidal activity against Digitaria sanguinalis (hairy crabgrass) assessed as inhibition of fresh weed plant weights at 150 g ai/ha using pre-emergence treatment protocol under greenhouse conditions relative to untreated control. Type of series: functional. In outline:
as §1

The subject of series [21] is Eleusine indica. The series is described as follows: Herbicidal activity against Eleusine indica assessed as inhibition of fresh weed plant weights at 600 g ai/ha using pre-emergence treatment protocol under greenhouse conditions relative to untreated control. Type of series: functional. In outline: as §1
The subject of series [22] is Eleusine indica. The series is described as follows: Herbicidal activity against Eleusine indica assessed as inhibition of fresh weed plant weights at 300 g ai/ha using pre-emergence treatment protocol under greenhouse conditions relative to untreated control. Type of series: functional. In outline:
as §1

Series [23] has as its system Eleusine indica. The series is described as follows: Herbicidal activity against Eleusine indica assessed as inhibition of fresh weed plant weights at 150 g ai/ha using pre-emergence treatment protocol under greenhouse conditions relative to untreated control. Type of series: functional. In outline:
as §1

Series [24] has as its system Brassica rapa subsp. oleifera. The series is described as follows: Toxicity against Brassica rapa subsp. oleifera var. JING GUAN 1 assessed as inhibition of fresh weed plant weights at 600 g ai/ha using pre-emergence treatment protocol under greenhouse conditions relative to untreated control. The series is classed as organism-based. Particulars: in vivo, other. In outline: as §1

Series [25] concerns Brassica rapa subsp. oleifera. The series is described as follows: Toxicity against Brassica rapa subsp. oleifera var. JING GUAN 1 assessed as inhibition of fresh weed plant weights at 300 g ai/ha using pre-emergence treatment protocol under greenhouse conditions relative to untreated control. Type of series: organism-based. The conditions noted are these: in vivo, other. In outline:
as §1

Series [26] deals with Brassica rapa subsp. oleifera. The series is described as follows: Toxicity against Brassica rapa subsp. oleifera var. JING GUAN 1 assessed as inhibition of fresh weed plant weights at 150 g ai/ha using pre-emergence treatment protocol under greenhouse conditions relative to untreated control. The conditions noted are these: in vivo, other. The series is classed as organism-based. In outline:
as §1

The inhibition is the drop in the measured response relative to a control, in per cent. Consider `Cc1nn(CC(F)(F)F)c(CSC2=NOC(C)(C)C2)c1Br`, for which the inhibition at 600 g/ha came out at 74% in the series on Digitaria sanguinalis [1] and 82% in the series with Echinochloa crus-galli [3]. Besides, the inhibition of growth in the series on Portulaca oleracea [2] amounted to 80%; with Echinochloa crus-galli [4] it was 86%; in the series with Echinochloa crus-galli [5], 88%. Moreover, the inhibition of growth at 100000 µg/mL in the series with Portulaca oleracea [6] was 54%.
In the case of `Cc1nn(CC(F)(F)F)c(CS(=O)(=O)C2=NOC(C)(C)C2)c1Br`, the results for the inhibition at 600 g/ha with Digitaria sanguinalis [1] and in the series with Echinochloa crus-galli [3] were 79% and 100%, respectively. The inhibition of growth with Portulaca oleracea [2] is 80%; in the series on Echinochloa crus-galli [4], 74%; in the series with Echinochloa crus-galli [5] it was 81%. Also, the inhibition of growth at 100000 µg/mL with Portulaca oleracea [6] came out at 62%.
Take `Cc1nn(CC(F)(F)F)c(CS(=O)(=O)C2=NOC(C)(C)C2)c1I`: the inhibition at 600 g/ha turned out to be 90% in the series with Digitaria sanguinalis [1] and 100% in the series on Echinochloa crus-galli [3]. Further, the inhibition of growth with Portulaca oleracea [2] was found to be 75%; in the series on Echinochloa crus-galli [4] it was 63%; in the series on Echinochloa crus-galli [5], 84%. Moreover, the inhibition of growth at 100000 µg/mL in the series on Portulaca oleracea [6] was found to be 62%.
With `Cc1nn(CC(F)(F)F)c(CSC2=NOC(C)(C)C2)c1Cl`, the inhibition at 600 g/ha worked out at 54% with Digitaria sanguinalis [1] and 81% in the series with Echinochloa crus-galli [3]. Further, the inhibition of growth turned out to be 75% in the series on Portulaca oleracea [2], 89% in the series on Echinochloa crus-galli [4] and 88% in the series with Echinochloa crus-galli [5]. The inhibition of growth at 100000 µg/mL with Portulaca oleracea [6] stood at 54%.
Regarding `Cc1nn(CC(F)(F)F)c(CSC2=NOC(C)(C)C2)c1I`, the inhibition at 600 g/ha in the series on Digitaria sanguinalis [1] was found to be 54%; in the series on Echinochloa crus-galli [3], 100%. For the same molecule, the inhibition of growth stood at 81% with Portulaca oleracea [2], 86% in the series with Echinochloa crus-galli [4] and 89% with Echinochloa crus-galli [5]. Besides, in the series with Portulaca oleracea [6], the inhibition of growth at 100000 µg/mL came to 62%.
`CCc1cccc(C)c1N(C(=O)CCl)C(C)COC` (configuration not stated) [METOLACHOR] gave an Activity with Zea mays [7] of 0%. The inhibition at 1404 g/ha was 47% in the series on Convolvulus arvensis; 100% in the series on Portulaca oleracea [8]; 99% with Eleusine indica [9]; 100% in the series on Echinochloa crus-galli [10]; 95% in the series on Digitaria sanguinalis [11]. The “inhibition (INH)” value amounted to 2% in the series on Zea mays [12]; 2% in the series with Zea mays [13]; 11% in series [24]; 9% in series [25]; 0% in series [26]. Also, the inhibition at 600 g/ha was 60% in the series on Portulaca oleracea [14], 97% in the series on Eleusine indica [21], 90% in the series on Digitaria sanguinalis [1] and 50% in the series on Echinochloa crus-galli [3]. Further, the inhibition at 300 g/ha was determined as 57% with Portulaca oleracea [15], 39% in the series on Echinochloa crus-galli [17], 76% in the series with Digitaria sanguinalis [19] and 98% with Eleusine indica [22]. For the same molecule, the inhibition at 150 g/ha in the series with Portulaca oleracea [16] was determined as 36%; in the series on Echinochloa crus-galli [18] it was 25%; in the series with Digitaria sanguinalis [20], 43%; with Eleusine indica [23] it was 84%. Further, the figures for the inhibition of growth in the series on Portulaca oleracea [2], in the series with Echinochloa crus-galli [4] and with Echinochloa crus-galli [5] were 74%, 80% and 88%, respectively. In the series with Portulaca oleracea [6], the inhibition of growth at 100000 µg/mL amounted to 62%.

Source of the values: ChEMBL document CHEMBL3046055, “Synthesis and herbicidal activity of novel N-(2,2,2)-trifluoroethylpyrazole derivatives” (J Agric Food Chem, 2010).
